Three compounds from PMC9771833 (International Journal for Parasitology: Drugs and Drug …, 2022) can be followed below.

Data set [1] in a line: In vitro cytotoxicity in Vero cells. The note with it: African green monkey, Vero cells (kidney epithelial cells), CC50, Vero cell, mean ± SD. The data set is classed as cell-based, African green monkey (Chlorocebus sp.). An outline of the steps:
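Vero cells were pre-seeded 12 h, then exposed to serially diluted test compound or control drugs for 48 h. Viability was read with CellTiter 96 AQueous One reagent at 490 nm absorbance. CC50 was calculated from the concentration–response data.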

In data set [2] the test system is Plasmodium falciparum 3D7. The data set is classed as cell-based. The note with it: 3D7 (CQ Sensitive); relative to SKM13.
Another data set deals with P. f K1 (CQ Resistant). The data set is classed as cell-based, Plasmodium falciparum. The note with it: relative to SKM13.
For data set [3], the system named is Plasmodium berghei NAT (atovaquone-resistant strain). The data set can be described thus: 4-day suppression test in P. berghei NAT-infected ICR mice. Type of data set: in vivo. An outline of the steps: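 Female 7-week-old ICR-1 mice (6/group) infected i.p. with 10^7 P. berghei NAT-infected erythrocytes. Dosing began 1 dpi: test compound at 10, 20 or 30 mg/kg, once daily for 4 days. Controls were DHA 10, atovaquone 4 and chloroquine 10 mg/kg, given i.v. once daily for 4 days. Parasitemia was measured daily by FACS of tail blood. Weight and survival were recorded daily to 15 dpi.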

Data set [4] has the same test system. The data set can be described thus: Hematological analysis of P. berghei NAT-infected mice. The data set is classed as in vivo. In a few lines: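 Same P. berghei NAT-infected ICR-1 mouse model: 10^7 infected erythrocytes given i.p., test compound or control drug once daily for 4 days from 1 dpi. Blood was taken at 3, 6, 9 and 12 dpi and run on an automated blood cell counter for WBC, RBC, haemoglobin and hematocrit.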

In data set [5] the test system is eIF2α phosphorylation (ER stress response). The data set is described as follows: Western blotting of phosphorylated eIF2α in trophozoite lysates. The data set is classed as cell-based, Plasmodium falciparum. The note with it: trophozoites treated 90 min, Western blot. An outline of the steps: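 P. falciparum trophozoite cultures (5% hematocrit, 5% parasitemia) were plated 10–12 h, then drug-treated at 37 °C. Parasites were freed with 0.15% saponin, lysed in RIPA, run on 10% Bis-Tris SDS-PAGE and transferred to PVDF. Blots were blocked in 5% BSA and probed overnight at 4 °C with anti-phospho-eIF2α (1:1000), anti-eIF2α (1:3000) and anti-PfEF1α (5 μg/mL) as loading control. Detection used HRP secondaries and ECL.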
(In general: A western blot detects proteins with antibodies after separation by electrophoresis.)

As a reminder, the CC50 is the concentration giving 50% cytotoxicity. A higher CC50 goes with lower toxicity to the cells. Regarding `CCN(CC)CCCC(C)Nc1ccnc2cc(Cl)ccc12` (centres unmarked) [Chloroquine], it took 120 ± 16.4 µM to reach half-maximal cytotoxicity in data set [1] (CC50 at 48 h). The “Relative SI” value in data set [2] turned out to be 20.93; in the data set on P. f K1 (CQ Resistant), 7.81. Besides, the body weight entry in data set [3] (10 mg/kg) is listed as “maintained normal mouse body weight”. Besides, the “parasite density (parasitemia)” value in data set [3] (10 mg/kg i.v., all observation period, p < 0.001) is recorded as “significantly reduced”. In data set [4] (10 mg/kg, infected mice, 3-12 dpi), the “WBC counts, HCT and Hgb” value was “did not affect”. The “phosphorylation of eIF2α” value in data set [5] is “did not increase phosphorylation of eIF2α”.
Turning to `O=C1C(O)=C([C@H]2CC[C@H](c3ccc(Cl)cc3)CC2)C(=O)c2ccccc21` [Atovaquone], in data set [3] (4 mg/kg), the body weight result is recorded as “decreased”. The parasitemia density entry in data set [3] (4 mg/kg i.v.) is “did not suppress parasitemia density”. In data set [3] (4 mg/kg i.v. once a day for four days, 15 dpi, ICR mice n = 6), this compound had a survival rate of 33%. Besides, the WBC counts entry in data set [4] (4 mg/kg, compared with infected untreated mice (WBC increased at 9 to 12 dpi)) was “same pattern of haematological result”.
In the case of `C[C@H]1[C@@H](O)O[C@@H]2O[C@@]3(C)CC[C@H]4[C@H](C)CC[C@@H]1[C@@]24OO3` [DHA, Dihydroartemisinin], the CC50 at 48 h in data set [1] is 31.3 ± 8.94 µM. The “Relative SI” value in data set [2] is recorded as 4.84; with P. f K1 (CQ Resistant), 3.97.
